Measured values published in ChEMBL document CHEMBL1150591, “Structure and absolute stereochemistry of hectochlorin, a potent stimulator of actin assembly” (J Nat Prod, 2002).
pEC50, pIC50: −log10 of the molar value. Calls of active or inactive are those of the source. The rule behind the calls is not given here.

Tests used:
CA46 [1] = test: Cell cycle arrest in human CA46 cells assessed as accumulation at G2/M phase at 0.2 uM after 24 hrs using propidium iodide labeling by flow cytometry; assay type: functional
CA46 [2] = test: Ratio of IC50 for rat kangaroo Ptk2 cells to IC50 for human CA46 cells
PtK2 [3] = test: Effect on actin cytoskeleton in rat kangaroo PtK2 cells assessed as increase in binucleated cells at 0.3 to 3 uM after 24 hrs by immunofluorescence analysis; assay type: functional, cell-based; settings: Potorous tridactylus
In short: (§1)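 PtK2 cells were treated 24 h at 37 °C, then stained with FITC-anti-β-actin antibody (clone Ac-15) and DAPI. Cells were viewed under a 40× oil objective. FITC-phalloidin staining was also used.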

PtK2 [4] = test: Effect on actin cytoskeleton in rat kangaroo PtK2 cells assessed as increase in binucleated cells at 1 to 10 uM after 24 hrs by immunofluorescence analysis; assay type: functional, cell-based; settings: Potorous tridactylus; in short: as §1
PtK2 [5] = test: Effect on actin cytoskeleton in rat kangaroo PtK2 cells assessed as thickening in microfilament at 0.3 uM after 24 hrs by immunofluorescence analysis relative to untreated control; assay type: functional, cell-based; settings: Potorous tridactylus; in short: as §1
PtK2 [6] = test: Effect on actin cytoskeleton in rat kangaroo PtK2 cells assessed as thickening in microfilament at 1.0 uM after 24 hrs by immunofluorescence analysis relative to untreated control; assay type: functional, cell-based; settings: Potorous tridactylus; in short: as §1
PtK2 [7] = test: Effect on actin cytoskeleton in rat kangaroo PtK2 cells assessed as hairy appearance at 3 uM after 24 hrs by immunofluorescence analysis; assay type: functional, cell-based; settings: Potorous tridactylus; in short: as §1
PtK2 [8] = test: Effect on actin cytoskeleton in rat kangaroo PtK2 cells assessed as hairy appearance at 10 uM after 24 hrs by immunofluorescence analysis; assay type: functional, cell-based; settings: Potorous tridactylus; in short: as §1
[9] = Stimulation of rabbit muscle actin polymerization by centrifugation assay; assay type: tissue-based, Oryctolagus cuniculus, Muscle tissue
In short: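 Purified rabbit muscle actin with drug under nonpolymerizing conditions (no exogenous K+). Polymer was separated by centrifugation and supernatant protein measured. EC50 is the concentration reducing supernatant protein by 50% compared with a drug-free control. Three independent experiments were averaged. Total incubation plus processing time was 2.5 h.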

Oryctolagus cuniculus [10] = organism: Oryctolagus cuniculus; test: Stimulation of rabbit muscle actin polymerization assessed as light scattering at 10 to 50 uM by fluorimetry; settings: Muscle tissue
In short: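 90° light scattering at 400 nm, 22 °C. Background read for 3 min, then drug in DMSO added, mixed, and followed about 15 min. PIB (2.5 M KCl, 100 mM MgCl2, 50 mM ATP) used as reference inducer.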

Oryctolagus cuniculus [11] = organism: Oryctolagus cuniculus; test: Stimulation of rabbit muscle actin polymerization by electron microscopy; settings: Muscle tissue
In short: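 Samples of purified rabbit muscle actin with drug were examined by electron microscopy for filaments, in parallel with K+-induced controls. Low-speed centrifugation (20000g, 30 min, 22 °C) was used to test for bundled polymer.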

[12] = Displacement of FITC-phalloidin from rabbit muscle actin polymer after 1 hr by fluorescence analysis; assay type: tissue-based, Oryctolagus cuniculus, Muscle tissue
In short: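 Rabbit muscle actin and FITC-phalloidin were incubated 1 h at 22 °C in monomer buffer with 2 µL PIB per 100 µL. Drugs in DMSO were added for another 1 h at 22 °C, then the mixture was centrifuged and supernatant fluorescence read. EC50 is the concentration giving 50% of the maximal phalloidin-induced increase.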

Oryctolagus cuniculus [13] = organism: Oryctolagus cuniculus; test: Displacement of FITC-phalloidin from rabbit muscle actin polymer pretreated prior to FITC-phalloidin addition by fluorescence analysis; settings: Muscle tissue
[14] = Antiproliferative activity against human NCI60 cells; assay type: functional
CA46 [15] = test: Antiproliferative activity against human CA46 cells after 24 hrs; assay type: functional, cell-based; settings: CA46, 24 h
In short: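 CA46 Burkitt lymphoma cells are a suspension line. They were grown 24 h at 37 °C with drug, and cell number was the read-out. IC50 is the concentration giving 50% growth inhibition.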

[16] = Antiproliferative activity against rat kangaroo PtK2 cells after 48 hrs; assay type: cell-based; settings: Potorous tridactylus, PtK2, 48 h
In short: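 PtK2 kidney cells (Potorous tridactylis) are an attached line. They were exposed to drug for 48 h, and cell protein was the read-out of growth. IC50 was taken from the concentration response.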

Candida albicans [17] = test: Antimicrobial activity against Candida albicans ATCC 14053 at 100 ug/disk by standard paper sensitivity disk-agar plate method; assay type: functional; settings: read-out: IZ
In short: (§2)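 Agar disk diffusion with paper disks 6 mm in diameter, dose per disk as in line.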

Candida albicans [18] = test: Antimicrobial activity against Candida albicans ATCC 14053 at 10 ug/disk by standard paper sensitivity disk-agar plate method; assay type: functional; settings: read-out: IZ; in short: as §2
Pseudomonas aeruginosa = test: Antimicrobial activity against Pseudomonas aeruginosa ATCC 10145 by standard paper sensitivity disk-agar plate method; assay type: functional, organism-based
In short: (§3)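 Paper disks of 6 mm diameter placed on seeded agar plates; activity assessed by standard disk-agar sensitivity method.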

Escherichia coli = test: Antimicrobial activity against Escherichia coli ATCC 1775 by standard paper sensitivity disk-agar plate method; assay type: functional, organism-based; in short: as §3
[19] = system: Salmonella enterica subsp. enterica; test: Antimicrobial activity against Salmonella choleraesuis subsp. choleraesuis ATCC 14028 by standard paper sensitivity disk-agar plate method; assay type: functional, organism-based; in short: as §3
Bacillus subtilis = test: Antimicrobial activity against Bacillus subtilis ATCC 6051 by standard paper sensitivity disk-agar plate method; assay type: functional, organism-based
In short: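 Paper disk on agar, disk diameter 6 mm.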

Staphylococcus aureus = test: Antimicrobial activity against Staphylococcus aureus ATCC 12600 by standard paper sensitivity disk-agar plate method; assay type: functional, organism-based; in short: as §3
PtK2 [20] = test: Effect on actin cytoskeleton in rat kangaroo PtK2 cells assessed as reorganization and hypernucleation of actin assembly at 0.03 uM after 24 hrs by immunofluorescence analysis; assay type: functional, cell-based; settings: Potorous tridactylus; in short: as §1
PtK2 [21] = test: Effect on actin cytoskeleton in rat kangaroo PtK2 cells assessed as retracted cytoplasm and spiky appearance at 3 uM after 24 hrs by immunofluorescence analysis; assay type: functional, cell-based; settings: Potorous tridactylus; in short: as §1
CA46 [22] = test: Cell cycle arrest in human CA46 cells assessed as accumulation at G2/M phase at 1.0 uM after 24 hrs using propidium iodide labeling by flow cytometry; assay type: functional
In short: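 CA46 human Burkitt lymphoma cells were treated with the drug for 24 h. Cellular DNA content was then labelled with propidium iodide and measured by flow cytometry. The read-out was the percentage of cells in G2/M phase, compared against an untreated control.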

Question: What does the source list for `CC(=O)O[C@@H]1c2nc(cs2)C(=O)O[C@@H](CCCC(C)(Cl)Cl)[C@H](C)C(=O)O[C@@H](C(C)(C)O)c2nc(cs2)C(=O)OC1(C)C` [HECTOCHLORIN]?
Answer: Activity (CA46 [1]): 37%; Ratio IC50 (CA46 [2]): 10; Activity (PtK2 [3]): Active; Activity (PtK2 [4]): Active; Activity (PtK2 [5]): Active; Activity (PtK2 [6]): Active; Activity (PtK2 [7]): Active; Activity (PtK2 [8]): Active; pEC50 [9]: 4.70; Activity (Oryctolagus cuniculus [10]): Active; Activity (Oryctolagus cuniculus [11]): inactive; pEC50 [12]: < 4.22; Activity (Oryctolagus cuniculus [13]): inactive; GI50 [14]: 5100 nM; pIC50 (CA46 [15]): 7.70; pIC50 [16]: 6.52; zone of inhibition at 100 µg/disc (Candida albicans [17]): 16 mm; zone of inhibition at 10 µg/disc (Candida albicans [18]): 11 mm; Activity (Pseudomonas aeruginosa): inactive; Activity (Escherichia coli): inactive; Activity [19]: inactive; Activity (Bacillus subtilis): inactive; Activity (Staphylococcus aureus): inactive

Question: Which Activity (PtK2 [3]) does the source give for `C/C1=C\[C@H](C)C[C@H](C)OC(=O)C[C@H](c2ccc(O)cc2)NC(=O)[C@@H](Cc2c(Br)[nH]c3ccccc23)N(C)C(=O)[C@H](C)NC(=O)[C@@H](C)C1` [JASPAMIDE] here?
Answer: The Activity was “Active”.

Question: What about the Activity (PtK2 [4]) of the same molecule?
Answer: The Activity was “Active”.

Question: What about the Activity (PtK2 [20]) of the same molecule?
Answer: Its Activity is “Active”.

Question: What about the Activity (PtK2 [21]) of the same molecule?
Answer: Its Activity is “Active”.

Question: What about the Activity (Oryctolagus cuniculus [10]) of the same molecule?
Answer: Its Activity is “Active”.

Question: What about the pEC50 [12] of the same molecule?
Answer: The pEC50 was 5.19.

Question: What about the pIC50 (CA46 [15]) of the same molecule?
Answer: The pIC50 was 7.52.

Question: What about the pIC50 [16] of the same molecule?
Answer: The pIC50 was 6.52.

Question: For `CC(C)[C@@H]1NC(=O)CNC(=O)[C@@H]2CSC(=N2)[C@H](C(C)(C)O)OC(=O)C(C)(C)[C@H](CCCC(C)(Cl)Cl)OC(=O)c2csc1n2` [LYNGBYABELLIN B], which Activity (CA46 [22]) is on record?
Answer: Its Activity is 28%.

Question: And the Activity (PtK2 [3])?
Answer: The Activity was “Active”.

Question: What about the Activity (PtK2 [4]) of the same molecule?
Answer: The Activity was “Active”.

Question: What about the Activity (PtK2 [5]) of the same molecule?
Answer: Its Activity is “Active”.

Question: What about the Activity (PtK2 [6]) of the same molecule?
Answer: Its Activity is “Active”.

Question: What about the Activity (PtK2 [7]) of the same molecule?
Answer: The Activity was “Active”.

Question: What about the Activity (PtK2 [8]) of the same molecule?
Answer: The Activity was “Active”.

Question: What about the pEC50 [9] of the same molecule?
Answer: The pEC50 was under 4.30.

Question: And the pIC50 (CA46 [15])?
Answer: The pIC50 was 7.00.

Question: And the pIC50 [16]?
Answer: Its pIC50 is 6.00.
